Assay results as given in ChEMBL document CHEMBL4041542, “Synthesis and biological characterisation of ester and amide derivatives of fusidic acid as antiplasmodial agents” (Bioorg Med Chem Lett, 2017).

Tests used:
Plasmodium falciparum [1] = test: Antiplasmodial activity against chloroquine-resistant Plasmodium falciparum K1 by [3H]hypoxanthine incorporation assay; assay type: functional
Outline: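 Multidrug-resistant K1 strain of P. falciparum tested in vitro with a modified [3H]hypoxanthine incorporation assay. IC50 determined. Chloroquine and artesunate served as reference drugs in every experiment.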

[2] = Selectivity index, ratio of IC50 for CHO cells to IC50 for chloroquine-sensitive Plasmodium falciparum NF54; assay type: toxicity; conditions: hamster, read-out: Ratio IC50
Outline: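 IC50 against Chinese hamster ovary cells (cytotoxicity) was divided by IC50 against P. falciparum NF54. NF54 IC50 came from the lactate dehydrogenase assay, with chloroquine and artesunate as references.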

Plasmodium falciparum [3] = test: Antiplasmodial activity against chloroquine-sensitive Plasmodium falciparum D10 infected in erythrocytes after 48 hrs by giemsa staining based assay; assay type: functional, cell-based; conditions: D10, 48 h
CHO = test: Cytotoxicity against CHO cells; assay type: cell-based; conditions: Cricetulus griseus
Plasmodium falciparum [4] = test: Antiplasmodial activity against chloroquine-sensitive Plasmodium falciparum NF54 by LDH assay; assay type: functional
Outline: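 In vitro test on the chloroquine-sensitive NF54 strain of P. falciparum, read out by the lactate dehydrogenase assay. Reported as IC50. Chloroquine and artesunate were included as reference drugs in all experiments.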

[5] = Stability of the compound assessed as Plasmodium falciparum NF54 esterase-mediated fusidic acid release at 0.5 uM up to 48 hrs by LC-MS/MS analysis; assay type: ADME; conditions: plasmodium falciparum nf54, isolated protein
Plasmodium falciparum [6] = test: Potency index, ratio of fusidic acid IC50 to compound IC50 for chloroquine-sensitive Plasmodium falciparum NF54; assay type: functional
Outline: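 Chloroquine-sensitive P. falciparum NF54 was tested with the lactate dehydrogenase assay, using chloroquine and artesunate as reference drugs. The index is fusidic acid's IC50 divided by the compound's IC50, both against NF54.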

Plasmodium falciparum [7] = test: Potency index, ratio of fusidic acid IC50 to compound IC50 for chloroquine-resistant Plasmodium falciparum K1; assay type: functional

## CC(=O)O[C@H]1C[C@@]2(C)[C@@H](C[C@@H](O)[C@H]3[C@@]4(C)CC[C@@H](O)[C@@H](C)[C@@H]4CC[C@@]32C)/C1=C(\CCC=C(C)C)C(=O)O [FUSIDIC ACID]
Plasmodium falciparum [1]
  IC50: 19 µM
[2]
  selectivity ratio: > 3
Plasmodium falciparum [3]
  IC50: 50 µM
CHO
  IC50: > 194 µM

## CC(=O)O[C@H]1C[C@@]2(C)[C@@H](C[C@@H](O)[C@H]3[C@@]4(C)CC[C@@H](O)[C@@H](C)[C@@H]4CC[C@@]32C)/C1=C(\CCC=C(C)C)C(=O)Nc1ccccc1
Plasmodium falciparum [4]
  IC50: 1.2 µM
Plasmodium falciparum [1]
  IC50: 1.4 µM
[2]
  selectivity ratio: 74
[5]
  Stability: Stable
CHO
  IC50: 89.2 µM
Plasmodium falciparum [6]
  Ratio IC50: 4 - 49
Plasmodium falciparum [7]
  Ratio IC50: 5 - 17
